≈ marks a conversion by molar mass, not a printed value.
Tests used:
[1] = test system: Candida albicans; test: Antifungal activity against Candida albicans assessed as inhibition zone diameter […] by agar dilution method; assay type: functional
Procedure, shortened: (§1)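 Compounds in DMSO placed in punched wells on Sabouraud agar (peptone, glucose, agar, pH 5.7) lawned with saline spore suspension. Plates pre-dried 1 h at 37 °C. Controls in triplicate, incubation at 37 °C for 3-4 days, then inhibition zone diameter read in mm. Amphotericin B reference.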

[2] = test system: Aspergillus flavus; test: Antifungal activity against Aspergillus flavus after 48 hrs […]; assay type: functional
[3] = test system: Klebsiella pneumoniae; test: Antibacterial activity against Klebsiella pneumoniae assessed as inhibition zone diameter after 24 hrs […]; assay type: functional
Procedure, shortened: (§2)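 Disc diffusion on nutrient agar. Inoculum 1-2 × 10^7 c.f.u/ml (0.5 McFarland) spread over the plate surface. Sterile 6.25 mm filter-paper discs soaked in a known concentration of compound. Solvent and growth controls included. Plates incubated inverted 24 h at 37 °C, then inhibition zone diameter measured in mm. Ciprofloxacin reference.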

[4] = test system: Streptococcus pyogenes; test: Antibacterial activity against Streptococcus pyogenes after 24 hrs by broth dilution technique; assay type: functional
Procedure, shortened: (§3)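 MIC by broth dilution in nutrient broth with logarithmic serial twofold dilutions of compound. Inoculum approx. 5×10^5 c.f.u actively dividing bacteria. Incubated 24 h at 37 °C, growth monitored visually and spectrophotometrically. MIC taken as the lowest concentration (highest dilution) arresting growth. Ciprofloxacin reference.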

[5] = test system: Pseudomonas aeruginosa; test: Antibacterial activity against Pseudomonas aeruginosa ATCC 27853 after 24 hrs by broth dilution technique; assay type: functional; details: ATCC 27853, 24 h; procedure, shortened: as §3
[6] = test system: Aspergillus fumigatus; test: Antifungal activity against Aspergillus fumigatus after 48 hrs […]; assay type: functional
[7] = test system: Candida albicans; test: Antifungal activity against Candida albicans after 48 hrs […]; assay type: functional
[8] = test system: Aspergillus fumigatus; test: Antifungal activity against Aspergillus fumigatus assessed as inhibition zone diameter […] by agar dilution method; assay type: functional; procedure, shortened: as §1
[9] = test system: Staphylococcus aureus; test: Antibacterial activity against Staphylococcus aureus ATCC 25923 after 24 hrs by broth dilution technique; assay type: functional; details: ATCC 25923, 24 h; procedure, shortened: as §3
[10] = test system: Trichophyton mentagrophytes; test: Antifungal activity against Trichophyton mentagrophytes after 48 hrs […]; assay type: functional
[11] = test system: Streptococcus pyogenes; test: Antibacterial activity against Streptococcus pyogenes assessed as inhibition zone diameter after 24 hrs by disc diffusion method
[12] = test system: Aspergillus flavus; test: Antifungal activity against Aspergillus flavus assessed as inhibition zone diameter […] by agar dilution method; assay type: functional; procedure, shortened: as §1
[13] = test system: Staphylococcus aureus; test: Antibacterial activity against Staphylococcus aureus ATCC 25923 assessed as inhibition zone diameter after 24 hrs […]; assay type: functional; procedure, shortened: as §2
[14] = test system: Talaromyces marneffei; test: Antifungal activity against Penicillium marneffei assessed as inhibition zone diameter […] by agar dilution method; assay type: functional; procedure, shortened: as §1
[15] = test system: Klebsiella pneumoniae; test: Antibacterial activity against Klebsiella pneumoniae after 24 hrs by broth dilution technique; assay type: functional; procedure, shortened: as §3
[16] = test system: Trichophyton mentagrophytes; test: Antifungal activity against Trichophyton mentagrophytes assessed as inhibition zone diameter […] by agar dilution method; assay type: functional; procedure, shortened: as §1
[17] = test system: Pseudomonas aeruginosa; test: Antibacterial activity against Pseudomonas aeruginosa ATCC 27853 assessed as inhibition zone diameter after 24 hrs […]; assay type: functional; procedure, shortened: as §2
[18] = test system: Escherichia coli; test: Antibacterial activity against Escherichia coli ATCC 25922 after 24 hrs by broth dilution technique; assay type: functional; details: ATCC 25922, 24 h; procedure, shortened: as §3
[19] = test system: Talaromyces marneffei; test: Antifungal activity against Penicillium marneffei after 48 hrs […]; assay type: functional

## Nn1c(SCC(=O)Nc2ccc(F)cc2)nnc1-c1cc(F)c(Cl)cc1Cl
[1]
  inhibition zone (IZ): 19 mm
[2]
  MIC: 6.25 µg/mL (≈ 14.5 µM)
[3]
  inhibition zone (IZ): 21 mm
[4]
  MIC: 6.25 µg/mL (≈ 14.5 µM)
[5]
  MIC: 6.25 µg/mL (≈ 14.5 µM)
[6]
  MIC: 6.25 µg/mL (≈ 14.5 µM)
[7]
  MIC: 6.25 µg/mL (≈ 14.5 µM)
[8]
  inhibition zone (IZ): 19 mm
[9]
  MIC: 6.25 µg/mL (≈ 14.5 µM)
[10]
  MIC: 6.25 µg/mL (≈ 14.5 µM)
[11]
  inhibition zone (IZ): 22 mm
[12]
  inhibition zone (IZ): 21 mm
[13]
  inhibition zone (IZ): 23 mm
[14]
  inhibition zone (IZ): 24 mm
[15]
  MIC: 6.25 µg/mL (≈ 14.5 µM)
[16]
  inhibition zone (IZ): 17 mm
[17]
  inhibition zone (IZ): 30 mm
[18]
  MIC: 6.25 µg/mL (≈ 14.5 µM)
[19]
  MIC: 6.25 µg/mL (≈ 14.5 µM)

Source: ChEMBL document CHEMBL1149770, “Synthesis and antimicrobial studies of novel dichlorofluorophenyl containing aminotriazolothiadiazines” (2008)
